# Measurements: ChEMBL document CHEMBL3272325, “Structure-activity relationships of dimeric Catharanthus alkaloids. 1. Deacetylvinblastine amide (vindesine) sulfate” (J Med Chem, 1978)
# Active and inactive are the calls of the source. No cut-off for these calls is given here.
# Key:
# B16 [1] = experiment: Antitumor activity against mouse B16 cells allografted in B6D2F1 mouse assessed as mean survival time at 0.389 mg/kg/day, ip administered on day 1, 5 and 9 (reference value: 20.0 days); format: functional; details: route intraperitoneal
# Outline: (§1)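 Male B6D2F1 mice implanted ip on day 0 with 0.25 mL of a 20% (w/v) B16 melanoma brei. Alkaloid sulfate salts given ip on days 1, 5, 9 or on days 5, 9, 13, groups of 10, against 30 untreated controls. Read-outs: median survival time with range of individual deaths, and percent increase in life span, with survivors counted on day 56.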
# B16 [2] = experiment: Antitumor activity against mouse B16 cells allografted in B6D2F1 mouse assessed as mean survival time at 0.648 mg/kg/day, ip administered on day 1, 5 and 9 (reference value: 20.0 days); format: functional; details: route intraperitoneal; outline: as §1
# P388 [3] = experiment: Antitumor activity against mouse P388 cells allografted in mouse assessed as increase in life span at 9 mg/kg/day, ip after 1 day; format: functional; details: 24 h, route intraperitoneal
# Outline: (§2)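 P388 ascites implanted ip in mice, 10 animals per group. Sulfate salts given ip either daily on days 1-9 or as a single dose on day 1. Median life span was calculated using all deaths and survivors. Percent increase in life span was taken over untreated controls. The highest nontoxic dose was noted.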
# B16 [4] = experiment: Antitumor activity against mouse B16 cells allografted in B6D2F1 mouse assessed as mean survival time at 1.08 mg/kg/day, ip administered on day 1, 5 and 9 (reference value: 20.0 days); format: functional; details: route intraperitoneal; outline: as §1
# P388 [5] = experiment: Antitumor activity against mouse P388 cells allografted in mouse assessed as increase in life span at 6 mg/kg/day, ip after 1 day; format: functional; details: 24 h, route intraperitoneal; outline: as §2
# P388 [6] = experiment: Antitumor activity against mouse P388 cells allografted in mouse assessed as increase in life span at 4 mg/kg/day, ip after 1 day; format: functional; details: 24 h, route intraperitoneal; outline: as §2
# P388 [7] = experiment: Antitumor activity against mouse P388 cells allografted in mouse assessed as increase in life span at 2.7 mg/kg/day, ip after 1 day; format: functional; details: 24 h, route intraperitoneal; outline: as §2
# B16 [8] = experiment: Antitumor activity against mouse B16 cells allografted in B6D2F1 mouse assessed as mean survival time at 1.8 mg/kg/day, ip administered on day 1, 5 and 9 (reference value: 20.0 days); format: functional; details: route intraperitoneal; outline: as §1
# B16 [9] = experiment: Antitumor activity against mouse B16 cells allografted in B6D2F1 mouse assessed as mean survival time at 3 mg/kg/day, ip administered on day 1, 5 and 9 (reference value: 20.0 days); format: functional; details: route intraperitoneal; outline: as §1
# [10] = Toxicity in ip dosed mouse allografted with mouse p388 cells administered from day 1 to day 9; format: organism-based; details: in vivo, read-out: MNTD; outline: as §2
# [11] = Toxicity in ip dosed mouse allografted with mouse p388 cells after 1 day; format: organism-based; details: in vivo, read-out: MNTD; outline: as §2
# B16 [12] = experiment: Antitumor activity against mouse B16 cells allografted in B6D2F1 mouse assessed as increase in life span at 3 mg/kg/day, ip administered on day 1, 5 and 9 measured for 56 days relative to untreated control; format: functional; details: route intraperitoneal; outline: as §1
# B16 [13] = experiment: Antitumor activity against mouse B16 cells allografted in B6D2F1 mouse assessed as increase in life span at 1.8 mg/kg/day, ip administered on day 1, 5 and 9 measured for 56 days relative to untreated control; format: functional; details: route intraperitoneal; outline: as §1
# B16 [14] = experiment: Antitumor activity against mouse B16 cells allografted in B6D2F1 mouse assessed as increase in life span at 1.08 mg/kg/day, ip administered on day 1, 5 and 9 measured for 56 days relative to untreated control; format: functional; details: route intraperitoneal; outline: as §1
# B16 [15] = experiment: Antitumor activity against mouse B16 cells allografted in B6D2F1 mouse assessed as increase in life span at 0.648 mg/kg/day, ip administered on day 1, 5 and 9 measured for 56 days relative to untreated control; format: functional; details: route intraperitoneal; outline: as §1
# B16 [16] = experiment: Antitumor activity against mouse B16 cells allografted in B6D2F1 mouse assessed as increase in life span at 0.389 mg/kg/day, ip administered on day 1, 5 and 9 measured for 56 days relative to untreated control; format: functional; details: route intraperitoneal; outline: as §1
# B16 [17] = experiment: Antitumor activity against mouse B16 cells allografted in B6D2F1 mouse assessed as mean survival time at 3 mg/kg/day, ip administered on day 5, 9 and 13 (reference value: 20.0 days); format: functional; details: route intraperitoneal; outline: as §1
# B16 [18] = experiment: Antitumor activity against mouse B16 cells allografted in B6D2F1 mouse assessed as mean survival time at 1.8 mg/kg/day, ip administered on day 5, 9 and 13 (reference value: 20.0 days); format: functional; details: route intraperitoneal; outline: as §1
# B16 [19] = experiment: Antitumor activity against mouse B16 cells allografted in B6D2F1 mouse assessed as mean survival time at 1.08 mg/kg/day, ip administered on day 5, 9 and 13 (reference value: 20.0 days); format: functional; details: route intraperitoneal; outline: as §1
# B16 [20] = experiment: Antitumor activity against mouse B16 cells allografted in B6D2F1 mouse assessed as mean survival time at 0.648 mg/kg/day, ip administered on day 5, 9 and 13 (reference value: 20.0 days); format: functional; details: route intraperitoneal; outline: as §1
# B16 [21] = experiment: Antitumor activity against mouse B16 cells allografted in B6D2F1 mouse assessed as mean survival time at 0.389 mg/kg/day, ip administered on day 5, 9 and 13 (reference value: 20.0 days); format: functional; details: route intraperitoneal; outline: as §1
# B16 [22] = experiment: Antitumor activity against mouse B16 cells allografted in B6D2F1 mouse assessed as increase in life span at 3 mg/kg/day, ip administered on day 5, 9 and 13 measured for 56 days relative to untreated control; format: functional; details: route intraperitoneal; outline: as §1
# B16 [23] = experiment: Antitumor activity against mouse B16 cells allografted in B6D2F1 mouse assessed as increase in life span at 1.8 mg/kg/day, ip administered on day 5, 9 and 13 measured for 56 days relative to untreated control; format: functional; details: route intraperitoneal; outline: as §1
# B16 [24] = experiment: Antitumor activity against mouse B16 cells allografted in B6D2F1 mouse assessed as increase in life span at 1.08 mg/kg/day, ip administered on day 5, 9 and 13 measured for 56 days relative to untreated control; format: functional; details: route intraperitoneal; outline: as §1
# B16 [25] = experiment: Antitumor activity against mouse B16 cells allografted in B6D2F1 mouse assessed as increase in life span at 0.648 mg/kg/day, ip administered on day 5, 9 and 13 measured for 56 days relative to untreated control; format: functional; details: route intraperitoneal; outline: as §1
# B16 [26] = experiment: Antitumor activity against mouse B16 cells allografted in B6D2F1 mouse assessed as increase in life span at 0.389 mg/kg/day, ip administered on day 5, 9 and 13 measured for 56 days relative to untreated control; format: functional; details: route intraperitoneal; outline: as §1
# [27] = Antitumor activity against mouse Ridgeway osteogenic sarcoma cells allografted in mouse at 0.1 to 0.35 mg/kg/day, ip; format: functional; details: route intraperitoneal
# Outline: (§3)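 Sulfate salts given ip on days 1-9 against ROS and GLS in mice; tumor growth scored as percent inhibition versus controls (+++ = 75-100%, ++ = 50-75%, ± = under 25%).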
# [28] = Antitumor activity against mouse Gardner lymphosarcoma cell allografted in mouse at 0.1 to 0.35 mg/kg/day, ip; format: functional; details: route intraperitoneal; outline: as §3
# [29] = Acute toxicity in ip dosed mouse; format: organism-based; details: in vivo
# P388 [30] = experiment: Antitumor activity against mouse P388 cells allografted in mouse assessed as survival at 2.7 mg/kg/day after 1 day; format: functional, organism-based
# Outline: (§4)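 P388 ascites implanted ip in mice; sulfate salts dosed either daily or as a single dose on day 1, 10 animals per group. Survivors per total were recorded, median life span was calculated using all deaths and survivors, and percent increase of life span was reported.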
# [31] = Antitumor activity against mouse P1534(J) cells allografted in mouse assessed as tumor growth inhibition at 0.35 mg/kg/day, ip administered from day 1 to day 9 relative to unreated control; format: functional; details: P1534J, route intraperitoneal, read-out: TGI
# Outline: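 P1534(J) leukemia implanted subcutaneously in mice; sulfate salts given ip on days 1-9. Read-out is percent inhibition of tumor growth versus untreated controls.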
# [32] = Toxicity in ip dosed mouse allografted with mouse P1534(J) cells administered from day 1 to day 9; format: organism-based; details: in vivo, read-out: MNTD
# Outline: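 P1534(J) leukemia implanted subcutaneously in mice. Sulfate salts given ip daily on days 1-9. Read-out was percent inhibition of tumor growth relative to untreated controls. The highest nontoxic dose was recorded.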
# P388 [33] = experiment: Antitumor activity against mouse P388 cells allografted in mouse assessed as survival at 4 mg/kg/day after 1 day; format: functional, organism-based; outline: as §4
# P388 [34] = experiment: Antitumor activity against mouse P388 cells allografted in mouse assessed as survival at 0.4 mg/kg/day administered from day 1 to day 9; format: functional, organism-based; outline: as §4
# P388 [35] = experiment: Antitumor activity against mouse P388 cells allografted in mouse assessed as increase in life span at 0.9 mg/kg/day, ip administered from day 1 to day 9 relative to untreated control; format: functional; details: route intraperitoneal; outline: as §2
# P388 [36] = experiment: Antitumor activity against mouse P388 cells allografted in mouse assessed as increase in life span at 0.6 mg/kg/day, ip administered from day 1 to day 9 relative to untreated control; format: functional; details: route intraperitoneal; outline: as §2
# P388 [37] = experiment: Antitumor activity against mouse P388 cells allografted in mouse assessed as increase in life span at 0.4 mg/kg/day, ip administered from day 1 to day 9 relative to untreated control; format: functional; details: route intraperitoneal; outline: as §2
# P388 [38] = experiment: Antitumor activity against mouse P388 cells allografted in mouse assessed as increase in life span at 0.27 mg/kg/day, ip administered from day 1 to day 9 relative to untreated control; format: functional; details: route intraperitoneal; outline: as §2
# [39] = Acute toxicity in rat; format: organism-based; details: in vivo
smiles,measurement,setting,value
CC[C@]1(O)C[C@@H]2CN(CCc3c([nH]c4ccccc34)[C@@](C(=O)OC)(c3cc4c(cc3OC)N(C)[C@H]3[C@@](O)(C(=O)OC)[C@H](OC(C)=O)[C@]5(CC)C=CCN6CC[C@]43[C@@H]65)C2)C1.O=S(=O)(O)O [VINBLASTINE SULFATE],MST,B16 [1],32 days
same,MST,B16 [2],33.5 days
same,ILS at 9 mg/kg/day,P388 [3],127%
same,MST,B16 [4],35.5 days
same,ILS at 6 mg/kg/day,P388 [5],109%
same,ILS at 4 mg/kg/day,P388 [6],95%
same,ILS at 2.7 mg/kg/day,P388 [7],81%
same,MST,B16 [8],38.5 days
same,MST,B16 [9],40.5 days
same,MTD,[10],0.9 mg/kg/day
same,MTD at 24 h,[11],9 mg/kg/day
same,ILS at 3 mg/kg/day,B16 [12],102%
same,ILS at 1.8 mg/kg/day,B16 [13],92%
same,ILS at 1.08 mg/kg/day,B16 [14],78%
same,ILS at 0.648 mg/kg/day,B16 [15],68%
same,ILS at 0.389 mg/kg/day,B16 [16],60%
same,MST,B16 [17],32.5 days
same,MST,B16 [18],25 days
same,MST,B16 [19],27.5 days
same,MST,B16 [20],28 days
same,MST,B16 [21],22.5 days
same,ILS at 3 mg/kg/day,B16 [22],62%
same,ILS at 1.8 mg/kg/day,B16 [23],25%
same,ILS at 1.08 mg/kg/day,B16 [24],39%
same,ILS at 0.648 mg/kg/day,B16 [25],40%
same,ILS at 0.389 mg/kg/day,B16 [26],12%
same,TGI,[27],<25%
same,TGI,[28],<25%
same,LD50,[29],10 mg/kg
same,Activity,P388 [30],inactive
same,inhibition in vivo at 0.35 mg/kg/day,[31],54%
same,MTD,[32],0.35 mg/kg/day
same,Activity,P388 [33],inactive
same,Activity,P388 [34],inactive
same,ILS at 0.9 mg/kg/day,P388 [35],109%
same,ILS at 0.6 mg/kg/day,P388 [36],> 263%
same,ILS at 0.4 mg/kg/day,P388 [37],72%
same,ILS at 0.27 mg/kg/day,P388 [38],131%
same,LD50,[39],2.9 mg/kg
